L major viab – Leishmania major promastigote growth inhibition | 200,000 tested, 9% active | inhibition, % at 10 µM | Leishmania major promastigotes, resazurin fluorescence viability | AID 1063; in the data active = inhibition above about 50%;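 also: promastigotes grown with compound for 44 hours at 28 °C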
Dynein transport – blocks dynein driven cargo transport along microtubules | 3617.4 mouse cells, GR-EGFP nuclear translocation imaging; test concentration mostly 20 µM; stimulated with dexamethasone, 1 µM; hits give low values | z-score, hits read low | 220,000 tested, 0.47% active;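 active = plate z-score of nuclear minus cytoplasmic receptor signal below a set negative limit, without overly bright fluorescence or cell loss, cut at about -3.5 in these data, passing the limit was not always enough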;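 also: z-score of nuclear minus cytoplasmic ring GR-EGFP intensity difference per well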
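Also added – dexamethasone, 1.0 µM final · Buffer or medium – tet-free, stripped-serum medium · Schedule – induction 48 h, compound 1 h, agonist 30 min · Detection – formaldehyde fixation, Hoechst nuclear stain, 10x automated fluorescence imaging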
HSV augment – HSV replication enhancement; HSV replication augmentation in cells, fold increase; maximum fold increase; 220,000 tested, 0.005% active; AID 1956; in the data active = maximum fold increase above about 1.5; inconclusive = no clear call, values can overlap the other calls; tested in PC3 cells
MT stabilize HCS – microtubule stabilization, imaging screen; % tubulin-high responders, % at 10 µM; AID 2205; HeLa tubulin immunostaining HCS, 24 h; share of cells brighter than vehicle mean+2SD; 200,000 tested, 0.83% active;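 active = plate Z-score above 3 for both tubulin-high and condensed-nucleus cell shares, with cell loss under 80%, at 10 µM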;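 also: anti alpha tubulin signal scored within the nucleus-defined area of each cell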
bCat nuc transl – modulators of beta-catenin nuclear translocation | nuclear translocation activity, % at 5 µM | 190,000 tested, 0.3% active | HeLa beta-catenin nuclear translocation, immunofluorescence imaging;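 active = nuclear translocation activity above 50% at 5 µM, with a well cell count of 50 or more; inconclusive = wells under 50 cells across six images, flagged as toxic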;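 also: per-cell ratio of nuclear to cytoplasmic median beta-catenin stain intensity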
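Technique: fluorescence imaging of beta-catenin antibody stain plus DAPI / Material: human HeLa cell line / Incubation: compound treatment 24 h, 37°C, 5% CO2 / Read-out basis: % activation of per-cell nuclear versus cytoplasmic median beta-catenin signal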
Hits are given with their value; . = inactive; ? = inconclusive; / = no result given. Shown are actives, neighbours in structure and some others; about 8.9% of the full set was active somewhere.

SMILES | L major viab | Dynein transport | HSV augment | MT stabilize HCS | bCat nuc transl
O=[N+]([O-])c1nn(-c2ccc3c(c2)OCCO3)n(O)c1=NCc1ccc(F)cc1 | 97 | . | . | . | .
O=C(O)Cn1cc(/C=C/[N+](=O)[O-])c2ccccc21 | . | . | . | . | .
O=C(c1ccccc1)N1CCN(Cc2ccccc2Br)CC1 | . | . | . | . | .
O=C(CN1CCCC1)Nc1ccc([N+](=O)[O-])cc1Cl | . | . | . | . | .
COc1cccc(CC2(CO)CCCN(Cc3ccc4c(c3)OCCO4)C2)c1 (centres undefined) | 52.9 | . | . | . | .
CS(=O)(=O)Nc1cccc(C2=NN(S(C)(=O)=O)C(c3ccc4c(c3)OCO4)C2)c1 (centres undefined) | . | . | . | 17.0 | .
COC(=O)c1ccc(NC(=O)CN2C(=O)CNC2=O)cc1 | 91 | . | . | . | .
S=C(NCCc1ccccn1)Nc1ccc(Cl)cc1Cl | . | . | . | . | .
CN(C)CCC(=O)N1c2ccccc2Sc2ccc(Cl)cc21 | . | . | . | . | .
O=c1[nH]c(=O)n([C@H]2C[C@H](O)[C@@H](CO)O2)cc1F | 82 | . | . | . | /
COc1ccc(CC2(CO)CCN(CC3=Cc4cc(Cl)ccc4OC3)CC2)cc1 | 88.5 | . | . | . | .
COC(=O)N/N=C/c1cn(Cc2ccccc2Cl)c2ccccc12 | 75 | . | . | . | .
COc1cc(NC(=O)c2cc(C(C)C)on2)c(OC)cc1Cl | . | . | . | . | .
CCN(C(=O)CSc1nnc(Cc2ccccc2F)n1N)C1CCS(=O)(=O)C1 (centres undefined) | . | . | . | . | .
CCc1ccc(-n2cc(-c3ccc(F)cc3)[n+]3c2SCCC3)cc1 | 101 | . | . | . | .
Cc1nc2ccccc2c(=O)n1NC(=O)c1ccccc1Cl | . | . | . | . | .
C=CCNC(=O)/C(C#N)=C/c1c(N(Cc2ccccc2)Cc2ccccc2)nc2ccccn2c1=O | 76 | . | . | . | .
CC(C)CCn1nc(C(=O)Nc2nc3c(s2)CCCC3)c2ccccc2c1=O | 64.7 | . | . | . | .
O=C(NC(Nc1ncc(S(=O)(=O)c2ccc([N+](=O)[O-])cc2)s1)(C(F)(F)F)C(F)(F)F)c1ccc(Cl)cc1 | . | . | / | . | .
O=C(NNC(=O)c1cc(O)c(O)c(O)c1)NC1CCCCC1 | 92 | . | . | . | .
c1ccc(COc2ccc(OCCN3CCCCC3)cc2)cc1 | 100.3 | . | / | . | .
O=C(c1cc(-c2cccnc2)nc2ccccc12)N1CCCc2ccccc21 | . | . | . | 14 | .
CC(C)C(=O)N=C1SC2CS(=O)(=O)CC2N1Cc1ccccc1 (centres undefined) | 52 | . | . | . | .
C=CCc1ccccc1OCC(O)CN1CCN(c2ccc(OC)cc2)CC1 (centres undefined) | 70.4 | . | . | . | .
COc1ccc(C(=O)c2ccc(OC)cc2OC)cc1 | / | . | . | / | 56
SMILES | L major viab | Dynein transport | HSV augment | MT stabilize HCS | bCat nuc transl
CCCCOC(=O)C1=C(C)Nc2ncnn2C1c1ccc(OC)c(OC)c1 (centres undefined) | 75.2 | . | . | . | .
COC(=O)c1c(C)oc2ccc(N(C(=O)c3ccncc3)S(=O)(=O)c3ccc4ccccc4c3)cc12 | . | . | . | 27 | .
CCN(CC)S(=O)(=O)c1ccc(/C=C/C(=O)Nc2ccc(F)cc2F)cc1 | 56 | . | . | . | .
C=CCn1c(SCc2c(C(=O)OC)sc(N)c2C(=O)OC)nnc1-c1ccc(Br)cc1 | 99 | . | . | . | /
CCCCOCCCNc1ncnc2c1[nH]c1ccccc12 | 79.8 | . | . | . | .
Cc1ccc2c(c1)N(CC(=O)NCC1CCCO1)C(=O)C(C)O2 (centres undefined) | . | . | . | . | .
BrC(=C\c1ccccc1)/C=N/Nc1nc(N2CCOCC2)nc(N2CCOCC2)n1 | 86 | . | . | . | .
COc1cccc(-n2cnc3sc(C)cc3c2=O)c1 | . | . | . | . | .
O=C(/C=C/c1ccc2c(c1)OCO2)c1ccco1 | . | . | . | . | .
CS(=O)(=O)N(CC(=O)N1CCN(c2ccccc2F)CC1)C1CCCCC1 | . | . | . | . | /
CCOC(=O)C1=C(C)OC(N)=C(C(=O)OCC)C1c1cccnc1 (centres undefined) | 84 | . | . | . | .
Cn1nc(-c2ccccc2)cc1NC(=O)Nc1ccc(F)cc1 | / | . | . | / | .
Cc1c(C#N)c2ccccc2n1CC(=O)NCCc1c[nH]c2ccccc12 | . | . | . | . | .
C=CCc1cccc(/C=N/NC(=O)c2ccccc2OC)c1O | 98.4 | . | . | . | .
CCN1C(=O)/C(=C2\C=Cc3cc(C)ccc3N2CC)OC1=S | . | . | . | . | .
